Calls of active or inactive are those of the source. The rule behind the calls is not given here.
Experiments:
Hepatitis B virus [1] = assay: Antiviral activity against Hepatitis B virus transfected in human HepG2.2.15 cells assessed as inhibition of HBeAg secretion after 6 days by ELISA; format: functional, organism-based; details: HepG2 2.2.15, 144 h
How it was run: (§1)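 HepG2.2.15 cells in DMEM with 10% FBS at 37 °C, 5% CO2, seeded at about 5 × 10⁵/well. After 24 h, compound was added at a range of concentrations, and media were replaced every 2 days for 6 days. Media were spun at 5000 rpm for 10 min, and secreted HBsAg and HBeAg were measured by ELISA. IC50 is the mean ± SD of three independent experiments.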

[2] = Cytotoxicity against human HepG2.2.15 cells assessed as reduction in number of viable cells after 3 days by MTT assay; format: cell-based, HepG2 2.2.15
How it was run: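 Confluent HepG2.2.15 cultures were exposed to test compounds for 3 days, with six cultures for each of two dilutions. MTT (5 g/l) was added 4 h before the end, cells were dissolved in DMSO, and OD was read at 570 nm. CC50 (50% reduction in viable cells or OD) was calculated by the Berkson logit method. Mean ± SD of three independent experiments.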

Hepatitis B virus [3] = assay: Antiviral activity against Hepatitis B virus transfected in human HepG2.2.15 cells assessed as inhibition of HBsAg secretion after 6 days by ELISA; format: functional, organism-based; details: HepG2 2.2.15, 144 h; how it was run: as §1
Mus musculus [4] = assay: Immunoregulatory activity in Hepatitis B virus infected transgenic mouse assessed as increase in CD3+ population in peripheral blood at 100 mg/kg qd for 1 month by flow cytometry (reference value: 30.1 +/-2.9%); format: functional
Mus musculus [5] = assay: Immunoregulatory activity in Hepatitis B virus infected transgenic mouse assessed as increase in cytokine IL-2 mRNA level in liver at 100 mg/kg qd for 1 month by qPCR analysis; format: functional, organism-based; design: dose 100 mg/kg
How it was run: (§2)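 Liver IFN-γ and IL-2 mRNA were measured by qPCR with mouse-specific primers, normalized to GAPDH, 40 cycles, in duplicate. HBV transgenic mice (10 per group) had been dosed at 100 mg/kg once daily for one month in 0.1% DMSO, and livers were taken at day 30. Mean ± SD of 10 mice.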

Mus musculus [6] = assay: Immunoregulatory activity in Hepatitis B virus infected transgenic mouse assessed as increase in CD4+/CD8+ population in peripheral blood at 100 mg/kg qd for 1 month by flow cytometry (reference value: 0.9 +/-0.2%); format: functional
Mus musculus [7] = assay: Immunoregulatory activity in Hepatitis B virus infected transgenic mouse assessed as increase in cytokine IFN gamma mRNA level in liver at 100 mg/kg qd for 1 month by qPCR analysis; format: functional, organism-based; design: dose 100 mg/kg; how it was run: as §2
Hepatitis B virus [8] = assay: Antiviral activity against Hepatitis B virus infected in transgenic mouse assessed as decrease in serum HBeAg level at 100 mg/kg qd for 1 month by ELISA; format: functional, organism-based; design: dose 100 mg/kg
How it was run: (§3)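 HBV transgenic mice (C57BL/6 background, 3.2 Kb HBV DNA, backcrossed to C57BL/6J), 8 weeks old, equal numbers of each sex, matched for serum HBsAg. Ten per group. Dosed 100 mg/kg once daily for one month in 0.1% DMSO. Groups included saline and 0.1% DMSO. Sera were taken at day 30, and HBsAg and HBeAg were measured by ELISA kit. Mean ± SD of 10 mice.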

Mus musculus [9] = assay: Immunoregulatory activity in Hepatitis B virus infected transgenic mouse assessed as increase in CD4+ population in peripheral blood at 100 mg/kg qd for 1 month by flow cytometry (reference value: 13.6 +/-2.7%); format: functional
Mus musculus [10] = assay: Immunoregulatory activity in Hepatitis B virus infected transgenic mouse assessed as increase in cytokine IL-2 level in serum at 100 mg/kg qd for 1 month by ELISA; format: functional, organism-based; design: dose 100 mg/kg
How it was run: (§4)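 Serum IFN-γ and IL-2 were measured by ELISA in HBV transgenic mice (10 per group) after 100 mg/kg once daily for one month in 0.1% DMSO, with sera collected at day 30. Mean ± SD of 10 mice.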

Hepatitis B virus [11] = assay: Antiviral activity against Hepatitis B virus infected in transgenic mouse assessed as decrease in viral DNA level in liver at 100 mg/kg qd for 1 month by qPCR analysis; format: functional, organism-based; design: dose 100 mg/kg
How it was run: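 HBV transgenic mice, 8 weeks old, sex- and HBsAg-matched, 10 per group. Given 100 mg/kg daily for one month, solubilized with 0.1% DMSO. Livers were harvested after 30 days. HBV DNA was extracted and quantified by qPCR with a commercial HBV DNA kit, 40 cycles, normalized to GAPDH, run in duplicate. Mean ± SD of 10 mice.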

Mus musculus [12] = assay: Immunoregulatory activity in Hepatitis B virus infected transgenic mouse assessed as increase in CD8+ population in peripheral blood at 100 mg/kg qd for 1 month by flow cytometry (reference value: 14.1 +/-1.4%); format: functional
Mus musculus [13] = assay: Immunoregulatory activity in Hepatitis B virus infected transgenic mouse assessed as increase in cytokine IFN gamma level in serum at 100 mg/kg qd for 1 month by ELISA; format: functional, organism-based; design: dose 100 mg/kg; how it was run: as §4
Hepatitis B virus [14] = assay: Antiviral activity against Hepatitis B virus infected in transgenic mouse assessed as decrease in serum HBsAg level at 100 mg/kg qd for 1 month by ELISA; format: functional, organism-based; design: dose 100 mg/kg; how it was run: as §3

IC50 (Hepatitis B virus [1]) [µM]	IC50 (Hepatitis B virus [3]) [µM]	SMILES	CC50 at 72 h [2] [µM]	Activity (Mus musculus [4]) [%]	Activity (Mus musculus [5])	Activity (Mus musculus [6]) [%]	Activity (Mus musculus [7])	inhibition (Hepatitis B virus [8])	Activity (Mus musculus [9]) [%]	Activity (Mus musculus [10])	inhibition (Hepatitis B virus [11])	Activity (Mus musculus [12]) [%]	Activity (Mus musculus [13])	inhibition (Hepatitis B virus [14])
125	79.7	Nc1nc2c(ncn2COCCOC(=O)CCC(=O)NCCC[Si]23OCCN(CCO2)CCO3)c(=O)[nH]1	485	–	–	–	–	–	–	–	–	–	–	–
486	141	CC1CN2CC(C)O[Si](CCCNC(=O)CCCC(=O)OCCOCn3cnc4c(=O)[nH]c(N)nc43)(OC[C@@H]2C)O1 (stereo partly specified)	732	–	–	–	–	–	–	–	–	–	–	–
89.8	34.5	CC1CN2CC(C)O[Si](CCCNC(=O)CCC(=O)OCCOCn3cnc4c(=O)[nH]c(N)nc43)(O1)O[C@@H](C)C2 (stereo partly specified)	467	48.3	Active	1.6	Active	Active	33	Active	Active	20.6	Active	Active
> 1000	> 1000	Nc1nc2c(ncn2COCCO)c(=O)[nH]1 [ACYCLOVIR]	630	31.2	Active	1.2	Active	–	18.7	Active	–	15.1	Active	–
160	90.4	Nc1nc2c(ncn2COCCOC(=O)CCCC(=O)NCCC[Si]23OCCN(CCO2)CCO3)c(=O)[nH]1	570	–	–	–	–	–	–	–	–	–	–	–
> 1000	406	Nc1ccn([C@@H]2CS[C@H](CO)O2)c(=O)n1 [LAMIVUDINE]	> 1000	34.1	Active	1.2	Active	–	19.3	Active	Active	16.7	Active	–
